≈ marks a conversion by molar mass, not a printed value.
Columns and labels:
Type in all cases: functional
[1] = tested on: Aspergillus flavus; assay: The compound was tested for antifungal activity against Aspergillus flavus MF0383 using agar dilution assay
Summary of the method: (§1)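 Standardized agar dilution in Kimmig agar with 5% glycerol. Lysosomotropic detergents solubilized in 10% Me₂SO. Twofold serial dilutions in sterile distilled water gave final agar concentrations of 128 to 0.06 μg/mL. Stated error ±1 dilution stage.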

[2] = tested on: Aspergillus fumigatus; assay: The compound was tested for antifungal activity against Aspergillus fumigatus MF4839 using agar dilution assay; summary of the method: as §1
[3] = tested on: Candida albicans; assay: The compound was tested for antifungal activity against Candida albicans MY0992 using agar dilution assay; summary of the method: as §1
[4] = tested on: Candida albicans; assay: The compound was tested for antifungal activity against Candida albicans MY1013 using agar dilution assay; summary of the method: as §1
[5] = tested on: Candida albicans; assay: The compound was tested for antifungal activity against Candida albicans MY1055 using agar dilution assay; summary of the method: as §1
[6] = tested on: Diutina rugosa; assay: The compound was tested for antifungal activity against Candida rugosa MY1022 using agar dilution assay; summary of the method: as §1
[7] = tested on: Candida parapsilosis; assay: The compound was tested for antifungal activity against Candida parapsilosis MY1009 using agar dilution assay; conditions: Lodderomyces parapsilosis; summary of the method: as §1
[8] = tested on: Candida parapsilosis; assay: The compound was tested for antifungal activity against Candida parapsilosis MY1010 using agar dilution assay; conditions: Lodderomyces parapsilosis; summary of the method: as §1
[9] = tested on: Candida albicans; assay: The compound was tested for antifungal activity against Candida albicans MY1058 using agar dilution assay; summary of the method: as §1
[10] = tested on: Candida albicans; assay: The compound was tested for antifungal activity against Candida albicans My1029 using agar dilution assay; summary of the method: as §1
[11] = tested on: Cryptococcus neoformans; assay: The compound was tested for antifungal activity against Cryptococcus neoformans MY1051 using agar dilution assay
Summary of the method: (§2)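 Standardized agar dilution on Kimmig agar with 5% glycerol. Detergents solubilized in 10% Me2SO; desoxycholate-stabilized amphotericin B diluted and titrated in sterile distilled water. Twofold dilutions in sterile distilled water gave final agar concentrations of 128 to 0.06 μg/mL. Error limit ±1 dilution stage.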

[12] = tested on: Cryptococcus neoformans; assay: The compound was tested for antifungal activity against Cryptococcus neoformans MY1146 using agar dilution assay; summary of the method: as §2
[13] = tested on: Candida albicans; assay: The compound was tested for antifungal activity against Candida stellatoidea MY1017 using agar dilution assay; summary of the method: as §2
[14] = tested on: Pichia kudriavzevii; assay: The compound was tested for antifungal activity against Candida krusei MY1020 using agar dilution assay; summary of the method: as §1
[15] = tested on: Candida tropicalis; assay: The compound was tested for antifungal activity against Candida tropicalis MY1011 using agar dilution assay; summary of the method: as §2
[16] = tested on: Candida tropicalis; assay: The compound was tested for antifungal activity against Candida tropicalis MY1012 using agar dilution assay; summary of the method: as §2
[17] = tested on: Kluyveromyces marxianus; assay: The compound was tested for antifungal activity against Candida pseudotropicalis MY1040 using agar dilution assay; summary of the method: as §1
[18] = tested on: Naganishia albida; assay: The compound was evaluated for zone inhibition against Cryptococcus albidus MY1070 using disk diffusion assay; 9 very hazy
Summary of the method: (§3)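 Disk diffusion: 25 μL of 250 μg/mL drug in methanol on 6.2 mm paper disks, dried at room temperature, placed on seeded agar and rewet with 25 μL 10% aqueous Me₂SO. Zones were read after overnight incubation, ±1 mm. Media were unbuffered, pH ca. 4.5–5.6: potato dextrose agar for filamentous fungi, Sabouraud dextrose for yeasts, unless YNB (76 mM ammonium sulfate, sole nitrogen source) or YED is named. Zone edges were scored fuzzy, slightly hazy, hazy or very hazy.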

[19] = tested on: Cephalosporium; assay: The compound was evaluated for zone inhibition against Cephalosporium sp (MF4641) using disk diffusion assay; 12 slightly hazy; summary of the method: as §3
[20] = tested on: Ophiostoma ulmi; assay: The compound was evaluated for zone inhibition against Ceratocystis ulmi (MF4042) using disk diffusion assay; 12 slightly hazy; summary of the method: as §3
[21] = tested on: Cercospora beticola; assay: The compound was evaluated for zone inhibition against Cercospora beticola (MF4608) using disk diffusion assay; 8 hazy; summary of the method: as §3
[22] = tested on: Papiliotrema laurentii; assay: The compound was evaluated for zone inhibition against Cryptococcus laurentii MY1073 using disk diffusion assay; summary of the method: as §3
[23] = tested on: Papiliotrema laurentii; assay: The compound was evaluated for zone inhibition against Cryptococcus laurentii MY1074 using disk diffusion assay; 7 very hazy
Summary of the method: (§4)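 Filter-paper disks (6.2 mm) loaded with 25 μL of a 250 μg/mL methanol solution, dried at room temperature, laid on seeded agar and rewet with 25 μL 10% aqueous Me₂SO. Media were unbuffered, pH ca. 4.5–5.6: potato dextrose agar for filamentous fungi, sabouraud dextrose agar for yeasts, unless noted. Inhibition zone diameter read after overnight incubation, ±1 mm. Zone edges scored fuzzy, slightly hazy, hazy or very hazy.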

[24] = tested on: Papiliotrema laurentii; assay: The compound was evaluated for zone inhibition against Cryptococcus laurentii MY1077 using disk diffusion assay; 9 hazy; summary of the method: as §4
[25] = tested on: Fusarium oxysporum; assay: The compound was evaluated for zone inhibition against Fusarium oxysporum (MF4014) using disk diffusion assay; 15 Fuzzy edges; summary of the method: as §4
[26] = tested on: Kluyveromyces marxianus; assay: The compound was evaluated for zone inhibition against Kluyveromyces fragilis MY1113 using disk diffusion assay; 15 slightly hazy; summary of the method: as §4
[27] = tested on: Penicillium italicum; assay: The compound was tested for antifungal activity against Penicillium italicum MF2819 using agar dilution assay; summary of the method: as §2
[28] = tested on: Penicillium; assay: The compound was evaluated for zone inhibition against Penicillium sp (MF5014) using disk diffusion assay; 17 slightly hazy; summary of the method: as §4
[29] = tested on: Penicillium; assay: The compound was evaluated for zone inhibition against Penicillium sp (MF5016) using disk diffusion assay; 18 Fuzzy edges; summary of the method: as §4
[30] = tested on: Penicillium; assay: The compound was evaluated for zone inhibition against Penicillium sp (MF5020) using disk diffusion assay; 15 Fuzzy edges; summary of the method: as §4
[31] = tested on: Phoma; assay: The compound was evaluated for zone inhibition against Phoma sp (MF4332) using disk diffusion assay; 13 slightly hazy; summary of the method: as §4
[32] = tested on: Saccharomyces cerevisiae; assay: The compound was tested for antifungal activity against Saccharomyces cerevisiae MY1027 using agar dilution assay; summary of the method: as §2
[33] = tested on: Rhizomucor miehei; assay: The compound was evaluated for zone inhibition against Rhizomucor miehei (MF4784) using disk diffusion assay; 9 hazy; summary of the method: as §4
[34] = tested on: Nakaseomyces glabratus; assay: The compound was evaluated for zone inhibition against Torulopsis glabrata MY1062 using disk diffusion assay; 7 very hazy; summary of the method: as §4
[35] = tested on: Saccharomyces cerevisiae; assay: The compound was evaluated for zone inhibition against Saccharomyces cerevisiae MY410 using disk diffusion assay; summary of the method: as §4
[36] = tested on: Saccharomyces cerevisiae; assay: The compound was evaluated for zone inhibition against Saccharomyces cerevisiae YED MY34 using disk diffusion assay; 8 slightly hazy; summary of the method: as §4
[37] = tested on: Trichoderma; assay: The compound was evaluated for zone inhibition against Trichoderma sp (MF4064) using disk diffusion assay; 16 Fuzzy edges; summary of the method: as §4
[38] = tested on: Trichoderma viride; assay: The compound was evaluated for zone inhibition against Trichoderma lignorum (MF3560) using disk diffusion assay; 13 Fuzzy edges; summary of the method: as §4
[39] = tested on: Ustilago maydis; assay: The compound was evaluated for zone inhibition against Ustilago zeae (MF1996) using disk diffusion assay; 14 slightly hazy; summary of the method: as §4
[40] = tested on: Saccharomyces cerevisiae; assay: (§5) The compound was evaluated for mean zone diameter (inhibition) against yeast at the concentration of 1000 ug/mL
Summary of the method: (§6)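 Disk diffusion: drug in methanol spotted on 6.2 mm paper disks (25 μL/disk), dried at room temperature, laid on seeded agar, rewet with 25 μL 10% aqueous Me₂SO; zones read after overnight incubation. Unbuffered acidic media (pH ca. 4.5–5.6). Panel of 21 yeasts and 21 filamentous fungi; zones of 0 mm excluded from means.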

[41] = tested on: Saccharomyces cerevisiae; assay: The compound was evaluated for mean zone diameter (inhibition) against yeast at the concentration of 125 ug/mL
Summary of the method: (§7)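 Filter-paper disk diffusion (6.2 mm disks) with drug in methanol at the stated level, 25 μL per disk. Disks were air-dried at room temperature, laid on seeded agar, rewet with 25 μL 10% aqueous Me₂SO and incubated overnight. Media were unbuffered, pH ca. 4.5–5.6. The panel was 21 yeasts and 21 filamentous fungi. Zones of 0 mm were excluded from means.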

[42] = tested on: Saccharomyces cerevisiae; assay: The compound was evaluated for mean zone diameter (inhibition) against yeast at the concentration of 250 ug/mL; summary of the method: as §7
[43] = tested on: Saccharomyces cerevisiae; assay: The compound was evaluated for mean zone diameter (inhibition) against yeast at the concentration of 500 ug/mL; summary of the method: as §6
[44] = tested on: Saccharomyces cerevisiae; assay: The compound was evaluated for mean zone diameter (inhibition) against yeast at the concentration of 62.5 ug/mL; summary of the method: as §7
[45] = tested on: Nakaseomyces glabratus; assay: The compound was tested for antifungal activity against Torulopsis glabrata MY1059 using agar dilution assay; summary of the method: as §2
[46] = tested on: Meyerozyma guilliermondii; assay: The compound was tested for antifungal activity against Candida guilliermondii MY1019 using agar dilution assay; summary of the method: as §1
[47] = tested on: Kluyveromyces marxianus; assay: The compound was evaluated for zone inhibition against Candida pseudotropicalis MY1100 using disk diffusion assay; 19 slightly hazy; summary of the method: as §3
[48] = tested on: Fungi; assay: as §5; summary of the method: as §6

CCCCCCCCCCCCN1CCOCC1
MIC [1]: 64 µg/mL (≈ 251 µM)
MIC [2]: 64 µg/mL (≈ 251 µM)
MIC [3]: 64 µg/mL (≈ 251 µM)
MIC [4]: 32 µg/mL (≈ 125 µM)
MIC [5]: 32 µg/mL (≈ 125 µM)
MIC [6]: 32 µg/mL (≈ 125 µM)
MIC [7]: 64 µg/mL (≈ 251 µM)
MIC [8]: 16 µg/mL (≈ 62.6 µM)
MIC [9]: 32 µg/mL (≈ 125 µM)
MIC [10]: 32 µg/mL (≈ 125 µM)
MIC [11]: 16 µg/mL (≈ 62.6 µM)
MIC [12]: 32 µg/mL (≈ 125 µM)
MIC [13]: 32 µg/mL (≈ 125 µM)
MIC [14]: 32 µg/mL (≈ 125 µM)
MIC [15]: 32 µg/mL (≈ 125 µM)
MIC [16]: 16 µg/mL (≈ 62.6 µM)
MIC [17]: 32 µg/mL (≈ 125 µM)
Inhibition zone [18]: 9 mm
Inhibition zone [19]: 12 mm
Inhibition zone [20]: 17 mm
Inhibition zone [21]: 8 mm
Inhibition zone [22]: 0 mm
Inhibition zone [23]: 7 mm
Inhibition zone [24]: 9 mm
Inhibition zone [25]: 15 mm
Inhibition zone [26]: 15 mm
MIC [27]: 32 µg/mL (≈ 125 µM)
Inhibition zone [28]: 17 mm
Inhibition zone [29]: 18 mm
Inhibition zone [30]: 15 mm
Inhibition zone [31]: 13 mm
MIC [32]: 32 µg/mL (≈ 125 µM)
Inhibition zone [33]: 9 mm
Inhibition zone [34]: 7 mm
Inhibition zone [35]: 0 mm
Inhibition zone [36]: 8 mm
Inhibition zone [37]: 16 mm
Inhibition zone [38]: 13 mm
Inhibition zone [39]: 14 mm
Inhibition zone [40]: 19 mm
Inhibition zone [41]: 10.2 mm
Inhibition zone [42]: 11.4 mm
Inhibition zone [43]: 12.8 mm
Inhibition zone [44]: 8.6 mm
MIC [45]: 64 µg/mL (≈ 251 µM)
MIC [46]: 32 µg/mL (≈ 125 µM)
Inhibition zone [47]: 19 mm

CC(=O)N1CCN(c2ccc(OCC3COC(Cn4ccnc4)(c4ccc(Cl)cc4Cl)O3)cc2)CC1 (configuration not stated) [KETOCONAZOLE]
MIC [1]: 1 µg/mL (≈ 1.88 µM)
MIC [2]: 1 µg/mL (≈ 1.88 µM)
MIC [3]: 1 µg/mL (≈ 1.88 µM)
MIC [4]: 0.5 µg/mL (≈ 0.941 µM)
MIC [5]: 0.5 µg/mL (≈ 0.941 µM)
MIC [6]: 0.5 µg/mL (≈ 0.941 µM)
MIC [7]: 4 µg/mL (≈ 7.53 µM)
MIC [8]: 2 µg/mL (≈ 3.76 µM)
MIC [9]: 0.5 µg/mL (≈ 0.941 µM)
MIC [10]: 0.5 µg/mL (≈ 0.941 µM)
MIC [11]: 0.25 µg/mL (≈ 0.47 µM)
MIC [12]: 0.5 µg/mL (≈ 0.941 µM)
MIC [13]: 0.5 µg/mL (≈ 0.941 µM)
MIC [14]: 1 µg/mL (≈ 1.88 µM)
MIC [15]: 1 µg/mL (≈ 1.88 µM)
MIC [16]: > 128 µg/mL
MIC [17]: 1 µg/mL (≈ 1.88 µM)
Inhibition zone [48]: 27.2 mm
MIC [27]: 1 µg/mL (≈ 1.88 µM)
MIC [32]: 0.5 µg/mL (≈ 0.941 µM)
Inhibition zone [41]: 20.6 mm
Inhibition zone [42]: 23.3 mm
Inhibition zone [43]: 24.8 mm
MIC [45]: 1 µg/mL (≈ 1.88 µM)
MIC [46]: 0.5 µg/mL (≈ 0.941 µM)

Reference: ChEMBL document CHEMBL1123822, “Lysosomotropic agents. 7. Broad-spectrum antifungal activity of lysosomotropic detergents” (1987)
